Test results reported in ChEMBL document CHEMBL1821604, “Anticancer activity and cDNA microarray studies of a (RS)-1,2,3,5-tetrahydro-4,1-benzoxazepine-3-yl]-6-chloro-9H-purine, and an acyclic (RS)-O,N-acetalic 6-chloro-7H-purine” (Eur J Med Chem, 2011).

How the values were obtained:
Format in all cases: functional
MCF7 [1] = assay: Down regulation of AF086546 gene expression in human MCF7 cells at IC50 after 48 hrs by cDNA microarray technique relative to control
Summary of the method: (§1)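 8 × 10⁶ cells exposed 48 h to compound at its IC50 concentration; total RNA isolated with trizol/chloroform and RNeasy columns including on-column DNase step; RNA quantified by OD 260/280; DMSO-treated cultures as control.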

MCF7 [2] = assay: Down regulation of KIF3B gene expression in human MCF7 cells at IC50 after 48 hrs by cDNA microarray technique relative to control
Summary of the method: (§2)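 Cells (8 × 10⁶) were cultured in DMEM with 10% heat-inactivated FBS at 37 °C under 5% CO₂. They were exposed for 48 h to compound at its IC₅₀, with DMSO-treated parallel cultures as controls (final DMSO ≤0.1% v/v). Total RNA was isolated by trizol/chloroform phase separation, RNeasy column cleanup and on-column DNase, then quantified by OD260/OD280. Expression was profiled by cDNA microarray relative to control.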

MCF7 [3] = assay: Down regulation of IL1F9 gene expression in human MCF7 cells at IC50 after 48 hrs by cDNA microarray technique relative to control; summary of the method: as §2
MCF7 [4] = assay: Down regulation of C1orf131 gene expression in human MCF7 cells at IC50 after 48 hrs by cDNA microarray technique relative to control; summary of the method: as §1
HT-29 [5] = assay: Upregulation of PDE4B gene expression in human HT-29 cells at IC50 after 48 hrs by cDNA microarray technique relative to control
MCF7 [6] = assay: Down regulation of TSSK6 gene expression in human MCF7 cells at IC50 after 48 hrs by cDNA microarray technique relative to control
MCF7 [7] = assay: Down regulation of TGM4 gene expression in human MCF7 cells at IC50 after 48 hrs by cDNA microarray technique relative to control
HT-29 [8] = assay: Down regulation of FLJ25476 gene expression in human HT-29 cells at IC50 after 48 hrs by cDNA microarray technique relative to control; summary of the method: as §2
HT-29 [9] = assay: Down regulation of FUT9 gene expression in human HT-29 cells at IC50 after 48 hrs by cDNA microarray technique relative to control; summary of the method: as §2
HT-29 [10] = assay: Down regulation of CD1B gene expression in human HT-29 cells at IC50 after 48 hrs by cDNA microarray technique relative to control; summary of the method: as §1
HT-29 [11] = assay: Down regulation of FLJ32871 gene expression in human HT-29 cells at IC50 after 48 hrs by cDNA microarray technique relative to control; summary of the method: as §2
HT-29 [12] = assay: Down regulation of NFATC1 gene expression in human HT-29 cells at IC50 after 48 hrs by cDNA microarray technique relative to control
MCF7 [13] = assay: Upregulation of SMARCA1 gene expression in human MCF7 cells at IC50 after 48 hrs by cDNA microarray technique relative to control
MCF7 [14] = assay: Upregulation of NPAT gene expression in human MCF7 cells at IC50 after 48 hrs by cDNA microarray technique relative to control
MCF7 [15] = assay: Upregulation of PPIL4 gene expression in human MCF7 cells at IC50 after 48 hrs by cDNA microarray technique relative to control
MCF7 [16] = assay: Upregulation of LCN12 gene expression in human MCF7 cells at IC50 after 48 hrs by cDNA microarray technique relative to control
MCF7 [17] = assay: Down regulation of CORO2B gene expression in human MCF7 cells at IC50 after 48 hrs by cDNA microarray technique relative to control; summary of the method: as §1
MCF7 [18] = assay: Down regulation of DKFZp727G131 gene expression in human MCF7 cells at IC50 after 48 hrs by cDNA microarray technique relative to control; summary of the method: as §1
MCF7 [19] = assay: Down regulation of ADAMTS3 gene expression in human MCF7 cells at IC50 after 48 hrs by cDNA microarray technique relative to control; summary of the method: as §1
HT-29 [20] = assay: Down regulation of CKLFSF5 gene expression in human HT-29 cells at IC50 after 48 hrs by cDNA microarray technique relative to control; summary of the method: as §1
HT-29 [21] = assay: Down regulation of HNRPA2B1 gene expression in human HT-29 cells at IC50 after 48 hrs by cDNA microarray technique relative to control; summary of the method: as §2
HT-29 [22] = assay: Down regulation of EML2 gene expression in human HT-29 cells at IC50 after 48 hrs by cDNA microarray technique relative to control; summary of the method: as §2
HT-29 [23] = assay: Down regulation of FUS gene expression in human HT-29 cells at IC50 after 48 hrs by cDNA microarray technique relative to control; summary of the method: as §2
HT-29 [24] = assay: Down regulation of PRP19 gene expression in human HT-29 cells at IC50 after 48 hrs by cDNA microarray technique relative to control
HT-29 [25] = assay: Down regulation of OR4K15 gene expression in human HT-29 cells at IC50 after 48 hrs by cDNA microarray technique relative to control
HT-29 [26] = assay: Down regulation of MDGA1 gene expression in human HT-29 cells at IC50 after 48 hrs by cDNA microarray technique relative to control
MCF7 [27] = assay: Upregulation of ERN1 gene expression in human MCF7 cells at IC50 after 48 hrs by cDNA microarray technique relative to control
MCF7 [28] = assay: Down regulation of BIVM gene expression in human MCF7 cells at IC50 after 48 hrs by cDNA microarray technique relative to control; summary of the method: as §1
MCF7 [29] = assay: Down regulation of THC2438856 gene expression in human MCF7 cells at IC50 after 48 hrs by cDNA microarray technique relative to control
MCF7 [30] = assay: Down regulation of P2RY13 gene expression in human MCF7 cells at IC50 after 48 hrs by cDNA microarray technique relative to control
MCF7 [31] = assay: Down regulation of CNIH3 gene expression in human MCF7 cells at IC50 after 48 hrs by cDNA microarray technique relative to control; summary of the method: as §1
HT-29 [32] = assay: Upregulation of TUBB4 gene expression in human HT-29 cells at IC50 after 48 hrs by cDNA microarray technique relative to control
HT-29 [33] = assay: Upregulation of PLOD2 gene expression in human HT-29 cells at IC50 after 48 hrs by cDNA microarray technique relative to control
HT-29 [34] = assay: Upregulation of UNC5B gene expression in human HT-29 cells at IC50 after 48 hrs by cDNA microarray technique relative to control
HT-29 [35] = assay: Down regulation of PRO1855 gene expression in human HT-29 cells at IC50 after 48 hrs by cDNA microarray technique relative to control
HT-29 [36] = assay: Down regulation of GANAB gene expression in human HT-29 cells at IC50 after 48 hrs by cDNA microarray technique relative to control; summary of the method: as §2
HT-29 [37] = assay: Down regulation of PP1201 gene expression in human HT-29 cells at IC50 after 48 hrs by cDNA microarray technique relative to control
HT-29 [38] = assay: Down regulation of POLE gene expression in human HT-29 cells at IC50 after 48 hrs by cDNA microarray technique relative to control

Structure (SMILES): COC(CN(c1ccccc1CO)S(=O)(=O)c1ccccc1[N+](=O)[O-])n1cnc2ncnc(Cl)c21 (racemic)
- fold change (FC) (MCF7 [1]): -2.14
- fold change (FC) (MCF7 [2]): -2.14
- fold change (FC) (MCF7 [3]): -2.17
- fold change (FC) (MCF7 [4]): -2.26
- fold change (FC) (HT-29 [5]): 3.84
- fold change (FC) (MCF7 [6]): -2.43
- fold change (FC) (MCF7 [7]): -2.58
- fold change (FC) (HT-29 [8]): -2.11
- fold change (FC) (HT-29 [9]): -2.25
- fold change (FC) (HT-29 [10]): -2.32
- fold change (FC) (HT-29 [11]): -2.51
- fold change (FC) (HT-29 [12]): -2.78
- fold change (FC) (MCF7 [13]): 2.91
- fold change (FC) (MCF7 [14]): 2.68
- fold change (FC) (MCF7 [15]): 2.4
- fold change (FC) (MCF7 [16]): 2.24
- fold change (FC) (MCF7 [17]): -2.01
- fold change (FC) (MCF7 [18]): -2.03
- fold change (FC) (MCF7 [19]): -2.06

Structure (SMILES): O=C(OCC1c2ccccc2-c2ccccc21)N1CC(n2cnc3c(Cl)ncnc32)OCc2ccccc21 (racemic)
- fold change (FC) (HT-29 [20]): -2.19
- fold change (FC) (HT-29 [21]): -2.33
- fold change (FC) (HT-29 [22]): -2.82
- fold change (FC) (HT-29 [23]): -2.99
- fold change (FC) (HT-29 [24]): -3.33
- fold change (FC) (HT-29 [25]): -3.6
- fold change (FC) (HT-29 [26]): -3.92
- fold change (FC) (MCF7 [27]): 2.81
- fold change (FC) (MCF7 [28]): -2.05
- fold change (FC) (MCF7 [29]): -3.05
- fold change (FC) (MCF7 [30]): -3.05
- fold change (FC) (MCF7 [31]): -3.32
- fold change (FC) (HT-29 [32]): 3.23
- fold change (FC) (HT-29 [33]): 2.76
- fold change (FC) (HT-29 [34]): 2.42
- fold change (FC) (HT-29 [35]): -2
- fold change (FC) (HT-29 [36]): -2.04
- fold change (FC) (HT-29 [37]): -2.04
- fold change (FC) (HT-29 [38]): -2.12
